Reference: ChEMBL document CHEMBL4304756, “Second-Generation Tryptamine Derivatives Potently Sensitize Colistin Resistant Bacteria to Colistin” (ACS Med Chem Lett, 2019)
Activity calls are given as the source filed them. The rule behind the calls is not given here.

Tests used:
Klebsiella pneumoniae [1] = assay: Potentiation of colistin-induced antibacterial activity against Klebsiella pneumoniae B9 assessed as reduction in colistin MIC at 10 uM incubated for 16 hrs by broth microdilution method (reference value: 512 ug/ml); assay type: functional; details: B9, 16 h
Method in brief: (§1)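 Colistin MIC was measured against chromosomally colistin-resistant strains (K. pneumoniae B9, C3; A. baumannii 4106, among four strains) with adjuvant at fixed levels from 20 μM down to 7.5 μM. Fold reduction was reported against colistin alone, with the CLSI breakpoint taken as ≤2 μg/mL.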

Klebsiella pneumoniae [2] = assay: Potentiation of colistin-induced antibacterial activity against Klebsiella pneumoniae B9 assessed as reduction in colistin MIC at 5 uM incubated for 16 hrs by broth microdilution method (reference value: 512 ug/ml); assay type: functional; details: B9, 16 h
Escherichia coli = assay: Potentiation of colistin-induced antibacterial activity against Escherichia coli YD626 harbouring mcr-1 gene assessed as reduction in colistin MIC at 5 uM incubated for 16 hrs by broth microdilution method (reference value: 8 ug/ml); assay type: functional; details: YD626, 16 h
Method in brief: (§2)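 For the dose-response, colistin MIC was measured against mcr-1 plasmid-bearing E. coli, K. pneumoniae and A. baumannii while the adjuvant concentration was lowered stepwise (30, 15 μM, down to 5 μM). The aim was to find where the MIC rose above the 2 μg/mL CLSI susceptibility breakpoint.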

Klebsiella pneumoniae [3] = assay: Potentiation of colistin-induced antibacterial activity against Klebsiella pneumoniae B9 assessed as reduction in colistin MIC at 7.5 uM incubated for 16 hrs by broth microdilution method (reference value: 512 ug/ml); assay type: functional; details: B9, 16 h
Acinetobacter baumannii [4] = assay: Potentiation of colistin-induced antibacterial activity against Acinetobacter baumannii 4106 assessed as reduction in colistin MIC at 7.5 uM incubated for 16 hrs by broth microdilution method (reference value: 1024 ug/ml); assay type: functional; details: Acinetobacter baumannii, 4106, 16 h; method in brief: as §1
Acinetobacter baumannii [5] = assay: Potentiation of colistin-induced antibacterial activity against Acinetobacter baumannii 3941 assessed as reduction in colistin MIC at 20 uM incubated for 16 hrs by broth microdilution method (reference value: 512 ug/ml); assay type: functional; details: Acinetobacter baumannii, 3941, 16 h
Klebsiella pneumoniae [6] = assay: Potentiation of colistin-induced antibacterial activity against Klebsiella pneumoniae 2210291 harbouring mcr-1 gene assessed as reduction in colistin MIC at 15 uM incubated for 16 hrs by broth microdilution method; assay type: functional, organism-based; method in brief: as §2
Acinetobacter baumannii [7] = assay: Potentiation of colistin-induced antibacterial activity against Acinetobacter baumannii 17978 harbouring mcr-1 gene assessed as reduction in colistin MIC at 15 uM incubated for 16 hrs by broth microdilution method; assay type: functional, organism-based; method in brief: as §2
Acinetobacter baumannii [8] = assay: Potentiation of colistin-induced antibacterial activity against Acinetobacter baumannii 4106 assessed as reduction in colistin MIC at 15 uM incubated for 16 hrs by broth microdilution method (reference value: 1024 ug/ml); assay type: functional; details: Acinetobacter baumannii, 4106, 16 h
Acinetobacter baumannii [9] = assay: Potentiation of colistin-induced antibacterial activity against Acinetobacter baumannii 17978 harbouring mcr-1 gene assessed as reduction in colistin MIC at 5 uM incubated for 16 hrs by broth microdilution method (reference value: 16 ug/ml); assay type: functional; details: Acinetobacter baumannii, 17978, 16 h; method in brief: as §2
Klebsiella pneumoniae [10] = assay: Potentiation of colistin-induced antibacterial activity against Klebsiella pneumoniae C3 assessed as reduction in colistin MIC at 15 uM incubated for 16 hrs by broth microdilution method (reference value: 512 ug/ml); assay type: functional; details: C3, 16 h
Klebsiella pneumoniae [11] = assay: Potentiation of colistin-induced antibacterial activity against Klebsiella pneumoniae 2210291 harbouring mcr-1 gene assessed as reduction in colistin MIC at 5 uM incubated for 16 hrs by broth microdilution method (reference value: 16 ug/ml); assay type: functional; details: Klebsiella pneumoniae, 2210291, 16 h; method in brief: as §2

Question: For `O=C(NCCc1c[nH]c2ccc(Br)cc12)Nc1cc(Cl)c(Br)c(Cl)c1`, which MIC (Klebsiella pneumoniae [1]) is on record?
Answer: ≤ 0.25 µg/mL

Question: What about the MIC (Klebsiella pneumoniae [2]) of the same compound?
Answer: 0.5 µg/mL

Question: And the MIC (Escherichia coli)?
Answer: 1 µg/mL

Question: What about the MIC (Klebsiella pneumoniae [3]) of the same compound?
Answer: ≤ 0.25 µg/mL

Question: What about the MIC (Acinetobacter baumannii [4]) of the same compound?
Answer: 1 µg/mL

Question: What about the MIC (Acinetobacter baumannii [5]) of the same compound?
Answer: 2 µg/mL

Question: And the Activity (Klebsiella pneumoniae [6])?
Answer: Active

Question: What about the Activity (Acinetobacter baumannii [7]) of the same compound?
Answer: Active

Question: And the MIC (Acinetobacter baumannii [8])?
Answer: ≤ 0.5 µg/mL

Question: And the MIC (Acinetobacter baumannii [9])?
Answer: 1 µg/mL

Question: And the MIC (Klebsiella pneumoniae [10])?
Answer: 0.5 µg/mL

Question: And the MIC (Klebsiella pneumoniae [11])?
Answer: 2 µg/mL
